Sampled rows, rich in hits. Any-hit rate of the full collection: about 2.3%.
Pemphigus Ab inh: inhibitors of pemphigus antibody binding to DSG3, primary screen, biochemical, bead-based, flow cytometry, scFv-GFP | hit rate 0.48% among 310,000 | binding (percent of control), % at 10 µM | Desmoglein-3 (Homo sapiens), P32926 | DSG3-coupled beads, scFv-anti-DSG3-GFP binding; hits give low values;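 active = binding more than 3 SD below its plate's average and above zero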;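 also: hits lower antibody fragment binding to DSG3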
T cell modulator: modulators of CD8 T cell-vesicle binding, primary screen, mouse 2C CD8+ T cells, flow cytometry; 2C CD8+ T cell-vesicle binding; hits give low values; response (vesicle binding), % at 7 µM; hit rate 0.068% among 330,000; AID 2052, 2009;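 active = response, share of CD8 T cells binding vesicles, and their 90th percentile fluorescence all below set limits, cut at about 80% in these data, passing the limit was not always enough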;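 also: values below 100% mean blocked vesicle binding to the CD8+ T cells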
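System: murine 2C transgenic CD8+ T lymphocytes; also added: QL9-loaded Drosophila micro-vesicles; times: binding 1.5 h at 37 °C; measured by: flow cytometry, PE anti-B7-1 (FL2) versus Alexa647 anti-CD8 (FL8), PFA-fixed; control set: Peptide-free naked vesicles (low) and QL9 vesicles with 0.7% DMSO vehicle (high)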
MCL1 BIM primary: inhibitors of MCL1 binding to BIM-BH3, primary screen, biochemical, fluorescence polarization; Induced myeloid leukemia cell differentiation protein Mcl-1 (Homo sapiens), Q07820; GST-MCL1 / FITC-Bim-BH3 fluorescence polarization; inhibition, % at 10.9 µM; hit rate 0.68% among 320,000;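 active = inhibition above the mean inhibition of all tested compounds plus 3 SD, set per campaign, cut at about 40% in these data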;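 also: 0% = DMSO wells and 100% = unlabeled Bim-BH3 peptide control; higher means more loss of mP so more displacement of Bim peptide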
Target sequence (Q07820 whole entry, looked up): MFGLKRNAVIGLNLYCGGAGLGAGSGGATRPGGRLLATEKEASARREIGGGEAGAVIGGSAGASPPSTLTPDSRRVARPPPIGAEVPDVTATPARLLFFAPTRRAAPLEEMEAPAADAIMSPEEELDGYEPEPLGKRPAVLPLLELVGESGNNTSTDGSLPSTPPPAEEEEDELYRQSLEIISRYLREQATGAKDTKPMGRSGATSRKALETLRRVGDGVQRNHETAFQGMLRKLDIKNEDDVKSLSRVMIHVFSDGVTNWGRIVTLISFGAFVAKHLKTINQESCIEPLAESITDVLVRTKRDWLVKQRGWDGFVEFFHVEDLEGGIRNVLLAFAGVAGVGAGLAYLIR
Mcl1-Noxa inh: Mcl-1/Noxa binding inhibitors, primary screen, biochemical, TR-FRET, 1536-well. Induced myeloid leukemia cell differentiation protein Mcl-1 (Homo sapiens), Q07820. TR-FRET Mcl-1/Noxa peptide binding, 2 h. inhibition, % at 21.7 µM. hit rate 1.5% among 220,000;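 active = compounds that cut the protein-peptide binding signal by more than 50% relative to plate controls in a single-dose test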;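 also: His-tagged Mcl-1 with rhodamine Noxa BH3 peptide and terbium anti-His antibody; 0% = Mcl-1 plus Noxa peptide wells and 100% = peptide-only wells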
Bim-Mcl-1: inhibitors of Bim peptide binding to Mcl-1, primary screen, biochemical, bead-based flow cytometry, multiplex; Induced myeloid leukemia cell differentiation protein Mcl-1 (Homo sapiens), Q07820; Bim peptide-Mcl-1 binding; inhibition, % at 10 µM; hit rate 0.1% among 190,000; AID 1009, 2008; in the data active = inhibition above about 40%;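 also: 0% = no compound tracer wells and 100% = peptide blocker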
Mcl1-Bid inh: Mcl-1/Bid binding inhibitors, primary screen, biochemical, TR-FRET, 1536-well | TR-FRET Mcl-1/Bid-Dy647 peptide binding | inhibition, % at 21.7 µM | hit rate 0.97% among 220,000 | Induced myeloid leukemia cell differentiation protein Mcl-1 (Homo sapiens), Q07820 | AID 1021, 2008;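 active = compounds that cut the binding signal by more than half at the single screening dose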;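 also: His-tagged Mcl-1 with europium anti-His antibody binding Bid BH3 peptide; 0% = Mcl-1 plus peptide wells and 100% = peptide-only wells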
BCLXL inh confirm: Bcl-xL inhibitors blocking Bim BH3 binding, confirmation, counter-screen for MCL1 inhibitor project, biochemical, fluorescence polarization; hit rate 54% among 1,700; inhibition, % at 10.9 µM; AID 2166, 2009; GST-Bcl-xL / FITC-Bim BH3 peptide FP binding; shares compounds with MCL1 BIM primary;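 active = inhibition above a cutoff equal to the mean inhibition of all tested compounds plus 3 SD, cut at about 30% in these data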;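 also: 0% = DMSO wells and 100% = unlabeled Bim BH3 control peptide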
MCL1 inh confirm: inhibitors of MCL1 binding to BIM-BH3, confirmation, biochemical, fluorescence polarization, triplicate | shares compounds with MCL1 BIM primary | GST-MCL1 / FITC-Bim-BH3 fluorescence polarization | inhibition, % at 10.9 µM | hit rate 61% among 1,700 | AID 2168, 2009;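 active = inhibition above the average of all tested compounds plus 3 SD, cut at about 40% in these data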;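 also: 0% = DMSO wells and 100% = unlabeled Bim-BH3 control peptide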
Starred values were filed as active, the others as inactive; / = no result given; + = active, no number.

SMILES	Pemphigus Ab inh	T cell modulator	MCL1 BIM primary	Mcl1-Noxa inh	Bim-Mcl-1	Mcl1-Bid inh	BCLXL inh confirm	MCL1 inh confirm
CCOc1ccccc1CNC(=O)C1CCN(S(=O)(=O)N2CCC(C)CC2)CC1	92	/	/	/	/	/	/	/
COc1ccc(C(=O)NCC(=O)NCc2ccncc2)cc1	87	918	/	/	/	/	/	/
CN1C=CC2=C(C#N)C(N)C(C#N)(C#N)C(c3ccccc3)C2C1 (stereo not given)	/	940	90*	-9	-1	-28	40*	56*
CCOc1cccc(=O)c2c(C)n(-c3ccc(C(=O)O)cc3)c(C)c12	/	437	86*	14	0	-51	36*	53*
O=C(CCCN1C(=O)/C(=C\c2ccco2)SC1=S)Nc1ccc(O)cc1C(=O)O	124	435	71*	/	/	/	51*	77*
N#C/C(=C\c1ccc[nH]1)C(=O)Nc1ccccc1Cl	107	259	47*	/	/	/	26	33
COc1ccc(C)cc1Nc1n[n+](-c2ccccc2)c(-c2ccc(SC)cc2)s1	101	176	-7	/	/	/	/	/
Nc1c(C(=O)Nc2ccc(S(=O)(=O)N3CCCC3)cc2)sc2nc3ccc(OC(F)(F)F)cc3cc12	113	954	48*	17	1	-38	36*	42*
COCCCNc1nc2c(-c3ccc(Cl)cc3)nnn2c2ccccc12	95	955	7	-177	-1	25	/	/
Cn1nc([N+](=O)[O-])c(C(C#N)c2ccccn2)c(Cl)c1=O (stereo not given)	89	287	60*	5	-1	-26	23	15
Cc1cccc(C)c1NC(=O)CSc1nnc(-c2ccco2)c(-c2ccco2)n1	94	212	96*	102*	2	46	-19	-4
COc1cc(NC(=O)[C@@H]2CCCN(S(=O)(=O)c3cccc4cccnc34)C2)cc(OC)c1OC	107	687	6	/	/	/	/	/
Cc1ccccc1Nc1nc(N)nc(COC(=O)[C@@H](NC(=O)c2ccccc2Cl)C(C)C)n1	98	218	4	/	/	/	/	/
CCCN(C)C[C@@H]1Oc2ncc(Br)cc2C(=O)N([C@@H](C)CO)C[C@H]1C	104	/	/	/	/	/	/	/
COc1cc(CNCc2ccc(Br)cc2)cc(OC)c1	103	180	-9	/	/	/	/	/
CCC1OC23CCCCC2C(C#N)(C(=N)O3)C1(C#N)C#N (stereo not given)	109	212	78*	29	2	-33	4	7
COCCN(C(=O)COC(=O)COc1ccc(Cl)c(C)c1)c1c(N)n(Cc2ccccc2)c(=O)[nH]c1=O	103	312	-24	/	/	/	/	/
COc1ccccc1C(CNC(=O)c1cc(C)nc2ccccc12)N(C)C (stereo not given)	/	286	2	/	/	/	/	/
Cc1ccc(S(=O)(=O)N2CCCC(C(=O)NCCc3ccc(Cl)cc3)C2)cc1 (stereo not given)	95	/	/	/	/	/	/	/
CCOC(=O)C1CCCCN1Cc1cn(C)nc1-c1ccccc1F (stereo not given)	88	146	-3	-13	/	-14	/	/
CN(C)c1ccc2nc3c(=O)[nH]c(=O)nc-3n(CC(O)C(O)C(O)CO)c2c1 (stereo not given)	89	43	+	/	/	/	150*	174*
Cc1ccc(S(=O)(=O)N2CCCCC2)cc1NC(=O)CNc1ccc(C(F)(F)F)cc1	103	212	-11	/	/	/	/	/
COC(=O)c1cccc(NC(=O)c2ccc3c(c2)C(=O)N(Cc2cccnc2)C3=O)c1	101	0	11	/	/	/	/	/
Cc1ccc(/C=C2\SC(=S)N(NS(=O)(=O)c3ccc(C)cc3)C2=O)cc1	118	157	8	/	/	/	/	/
